In the library only some 2.2% were active in any assay of this set; here they are far more common.
Calb biofilm kill: clotrimazole potentiators killing C. albicans biofilm, primary screen, 4-compound mixtures; C. albicans biofilm persisters + clotrimazole, fluorescence viability; primary screen in compound mixtures of four per well; inhibition, % at 7.6 µM; 120,000 tested, 0.02% active; AID 1242, 2008;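 active means inhibition above 30.3% in the primary screen of four-compound pools, then above 30% when the compound was retested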;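 further: compounds exposed to preformed 24 h biofilms for 48 h; 0% = untreated biofilm control and 100% = clotrimazole plus chlorhexidine kill blank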
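System: C. albicans CAF4-2 wild-type biofilms; Medium: RPMI/MOPS medium, pH 7.0; Reagent: Clotrimazole, 50 µg/mL; Times: biofilm formation 24 h, compound exposure 48 h, 37 °C; Detection: 2-h Alamar Blue fluorescence, 535/590 nm excitation/emission; Evaluation: percent inhibition of biofilm viability.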
eIF4E-4G inh: eIF4E–eIF4G protein interaction inhibitors, primary screen, biochemical, uHTS, TR-FRET, eIF4GI fragment. AID 782, 2007. 220,000 tested, 0.37% active. inhibition, % at 21.7 µM. Eukaryotic translation initiation factor 4E (Mus musculus) + Eukaryotic translation …. TR-FRET eIF4E-eIF4GI(517-606) binding, 2 h;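 active means inhibition above about 30%, limit read from the data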;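 further: 0% = full FRET control wells and 100% = background wells lacking eIF4GI fragment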
p97 inhibitor: inhibitors of human p97 ATPase, primary screen, biochemical | AID 1481, 2009 | Transitional endoplasmic reticulum ATPase (Homo sapiens), P55072 | 220,000 tested, 0.42% active | recombinant p97 ATPase, Kinase-Glo ATP luminescence, 3 h | inhibition, % at 8 µM; in the data active means inhibition above about 15%;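 further: 0% = DMSO vehicle and 100% = wells lacking enzyme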
Hck-Nef inh: inhibitors of Nef-activated human Hck kinase, primary screen, biochemical, Z-Lyte FRET, 384-well, Hck-YEEI; inhibition, % at 20 µM; Tyrosine-protein kinase HCK (Homo sapiens), P08631; 220,000 tested, 0.68% active; AID 463187, 2010; Recombinant Hck-YEEI plus Nef, Z-Lyte FRET kinase assay;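 active means Hck-Nef kinase inhibition above about 50%, limit read from the data; inactive means inhibition below that limit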;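 further: 0% = DMSO with Hck plus Nef and 100% = Hck alone without Nef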
Target sequence (P08631 whole entry, looked up): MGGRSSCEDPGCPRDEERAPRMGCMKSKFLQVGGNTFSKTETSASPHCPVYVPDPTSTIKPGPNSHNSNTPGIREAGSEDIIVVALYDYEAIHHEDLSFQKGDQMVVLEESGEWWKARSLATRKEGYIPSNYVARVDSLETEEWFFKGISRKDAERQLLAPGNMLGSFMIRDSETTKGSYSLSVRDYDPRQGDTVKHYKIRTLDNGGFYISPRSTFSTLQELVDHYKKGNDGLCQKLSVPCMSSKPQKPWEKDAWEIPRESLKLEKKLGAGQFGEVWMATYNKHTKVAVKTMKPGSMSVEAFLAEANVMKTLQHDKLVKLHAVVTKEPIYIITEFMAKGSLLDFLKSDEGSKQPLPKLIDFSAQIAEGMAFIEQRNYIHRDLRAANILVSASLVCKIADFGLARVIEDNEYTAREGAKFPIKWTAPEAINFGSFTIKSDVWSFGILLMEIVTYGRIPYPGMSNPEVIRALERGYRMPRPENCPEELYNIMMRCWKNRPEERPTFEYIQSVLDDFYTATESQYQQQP
PERK inh: block of dimerizer-induced PERK translation repression, primary screen, PERK inhibitor project, CHO PERK-DD cells, SEAP luminescence, HTS | Eukaryotic translation initiation factor 2-alpha kinase 3 (Homo sapiens), Q9NZJ5 | 220,000 tested, 0.17% active | CHO PERK-DD fusion, SEAP luminescence translation reporter | inhibition, % at 5.6 µM;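 active means inhibition above the mean inhibition of all tested compounds plus 3 SD, set separately per screening campaign, cut at about 2.9% in these data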;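 further: PERK kinase domain activated by AP20187 dimerizer at 100 nM; 0% = DMSO with dimerizer and 100% = rapamycin at 8.4 µM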
14-3-3 Bad inh: inhibitors of 14-3-3 zeta/Bad binding, primary screen, biochemical, TR-FRET, bovine 14-3-3 zeta; 14-3-3 protein zeta/delta (Bos taurus), P63103; TR-FRET 14-3-3zeta/Dy647-pBad peptide displacement, 1 h; inhibition, % at 21.7 µM; 220,000 tested, 0.71% active; AID 781, 2007;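 active means inhibition above about 70%, limit read from the data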;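 further: 0% = full 14-3-3 plus peptide FRET controls and 100% = background without 14-3-3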
Starred values were filed as active, the others as inactive; · = no result given; [ ] = remark or other dose.

SMILES | Calb biofilm kill | eIF4E-4G inh | p97 inhibitor | Hck-Nef inh | PERK inh | 14-3-3 Bad inh
CCCCc1nc2sc3c(=O)n(N)cnc3c2c2c1CCC2 | -8.9 | -7.0 | 1.8 | -3.2 | 3.0* | -1.5
CC(=O)c1ccc(N/N=C(/C(N)=O)C2=NC(C)(C)Cc3ccccc32)cc1 | 1.0 | -0.3 | 2.4 | 72.1* | -0.8 | -0.2
Cc1ccc2cc(C#N)c(NCCNC(=S)NCCCN(C)C)nc2c1C | 12.7 | -1.3 | -0.4 | 19.3 | 0.2 | -8.9
Nc1c(C(=O)Nc2nc3ccccc3s2)sc2nc(-c3cccs3)ccc12 | · | 13.1 | 7.7 | 4.8 | 1.3 | 96.1*[fluorescence artefact?]
Clc1nssc1=Nc1ccccc1 | 8.1 | 50.6* | 5.3 | -0.2 | 1.5 | 25.6
N#Cc1ccc(-c2csc(NC3=NCCCCC3)n2)cc1 | 9.1 | 53.3*[fluorescence artefact?] | 0.6 | 4.5 | -0.9 | 12.2
O=C(Nc1ccccc1)N1CCSc2cc(Cl)ccc21 | · | 0.3 | 1.3 | 0.5 | 3.1* | -4.7
CC1(C)Cc2ccccc2C(/C(=N\Nc2cccc(Cl)c2)C(N)=O)=N1 | 8.6 | 3.7 | -0.3 | 25.9 | -0.3 | -2.0
CCOC(=O)C1CCCN(Cc2ccccc2Cl)C1 (stereo not drawn) | · | -4.8 | 1.4 | -2.0 | 0.4 | 70.8*
c1coc(CN2CCN(C(c3cccs3)c3nnnn3C3CCCC3)CC2)c1 (stereo not drawn) | · | 0.4 | -0.1 | 0.4 | -0.5 | 77.3*
CC(C)c1cc(C(=O)N2CCCC(C(=O)c3ccc4ccccc4c3)C2)on1 (stereo not drawn) | 4.3 | 3.4 | -0.7 | -3.1 | 2.9* | -0.7
COc1ccc(OC)c(Nc2nc(=O)c3cccnc3s2)c1 | 13.8 | 32.0* | -4.1 | -26.9 | 0.3 | -10.4
Cc1cccc(NNC(=O)c2c(F)cccc2Cl)c1 | 13.8 | -0.7 | 5.6 | 5.2 | 1.0 | -1.9
O=C(NNC(=O)C1CCCCC1)c1ccc(Br)cc1 | 4.0 | 1.3 | 3.0 | -8.9 | -0.1 | -0.5
CCOc1ccc2cc(C3CC(c4ccco4)=NN3S(C)(=O)=O)c(=O)[nH]c2c1 (stereo not drawn) | 14.7 | 35.7* | 8.7 | 23.7 | 0.1 | 4.5
COC(=O)C1=C(C)NC(C)=C(C(=O)OC)C1C(=O)OC(C)C(=O)c1ccccc1 (stereo not drawn) | 9.6 | 3.0 | 2.6 | -5.1 | 1.3 | -3.2
COc1ccc(/C=C2\N=C(C)OC2=O)cc1[N+](=O)[O-] | 11.4 | -7.6 | -3.6 | -2.1 | 0.3 | 5.6
Cc1ncc2c(c1OC(=O)c1ccccc1)COC(C)(C)OC2 | · | 1.3 | -7.6 | -0.1 | 0.4 | -15.6
COc1ccc(CCNc2ncnc3cc(OC)c(OC)cc23)cc1OC | 8.1 | -2.2 | 2.9 | 31.2 | -0.3 | -3.3
O=C(OCc1csc(-c2ccccc2)n1)c1ccccc1O | 21.8 | -7.2 | 0.3 | 5.2 | 0.7 | -2.9
COc1ccc2c(C)cc3n[nH]c(=S)n3c2c1 | 15.7 | 33.0* | 4.5 | -12.5 | 1.1 | 27.4
O=C(CN1CCOCCOCCOCC1)Nc1ccccc1 | · | -6.4 | 3.0 | 4.2 | 0.1 | 7.4
Cc1nc(NC(=O)CSc2nnc(Cn3nnc4ccccc43)n2C)sc1C | 14.4 | 3.6 | 6.2 | -0.6 | 1.1 | 0.8
Cc1ccc(S(=O)(=O)N[C@H](C(=O)Oc2ccc3c(C(F)(F)F)cc(=O)oc3c2)c2ccccc2)cc1 | · | -4.6 | 3.1 | -0.5 | -0.1 | 5.1
O=C(O)C1C2C=CC(C2)C1C(=O)NCCCN1CCOCC1 (stereo not drawn) | · | -1.3 | 5.6 | 0.1 | 3.0* | 1.1

Assay outcomes from PubChem.
